Measured values taken from the array DNA melting data of Ke et al. (doi:10.1101/2024.01.08.574731).

Legend:
[1] = melting temperature; fluorescence melt of hairpins on a sequencing array, two-state fit, raised by 9.35 °C to match UV melts; details: sodium 0.088 M
In short: (§1)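 Hairpins were imaged by Cy3 fluorescence on a sequenced MiSeq flow cell with annealed Cy3 and quencher oligos, in 50 mM Na-HEPES pH 8.0, 25 mM NaCl, in 2.5 °C steps up to 60 °C. Bootstrapped two-state fits of normalised signals gave melting temperature and folding enthalpy. Four replicates were combined by inverse variance, and fitted temperatures were raised by 9.35 °C to match UV melts.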

[2] = folding enthalpy; higher = less favourable; fluorescence melt of hairpins on a sequencing array, two-state fit; details: sodium 0.088 M
In short: as §1

Row | Sequence | Tm [1] | folding enthalpy [2]
1 | GTAGCCGAAAGGCGTAC ((((((....))).))) | 57.5 °C | -15.7 kcal/mol
2 | GTAGCCGAAAGGCTTAC ((((((....))).))) | 43.1 °C | -10.3 kcal/mol
3 | GTAGCCGGAAACGGCTGC (.(((((....))))).) | 60.9 °C | -15.9 kcal/mol
4 | GTAGCGGAAACGCTAC ((((((....)))))) | 65.3 °C | -30.2 kcal/mol
5 | GTAGCGGGAAACCGTTAC (((.(((....))).))) | 47.8 °C | -30.2 kcal/mol
6 | GTAGCTGGAAACAACTAC ((((.((....)).)))) | 35.9 °C | -27.2 kcal/mol
7 | GTAGCTGGAAACAGCTGC (.(((((....))))).) | 55.2 °C | -26.3 kcal/mol
8 | GTAGCTGGAAACGGTTAC (((.(.(....).).))) | 28.9 °C | -18.7 kcal/mol
9 | GTAGGAGGAAACCCCTAC (((((.(....).))))) | 38.3 °C | -32.4 kcal/mol
10 | GTAGGCGAAAGCCATAC ((((((....))).))) | 43.8 °C | -11.2 kcal/mol
11 | GTAGGCGAAAGCCCATAC ((((((....)))..))) | 28.2 °C | -8.87 kcal/mol
12 | GTAGGCGAAAGCCCTTAC ((((((....)))..))) | 37.9 °C | -9.27 kcal/mol
13 | GTAGGCGAAAGCCGATAC ((((((....)))..))) | 41.5 °C | -10.1 kcal/mol
14 | GTAGGCGAAAGCCGTAC ((((((....))).))) | 57.3 °C | -13 kcal/mol
15 | GTAGGCGAAAGCCTGTAC ((((((....)))..))) | 34.6 °C | -9.44 kcal/mol
16 | GTAGGCGGAAACGTCTAC ((((.((....)).)))) | 53.1 °C | -39.1 kcal/mol
17 | GTAGGGGAAACCCTAC ((((((....)))))) | 55.4 °C | -36.7 kcal/mol
18 | GTAGGGGGAAACCCTTAC (((.(((....))).))) | 42 °C | -17.4 kcal/mol
19 | GTAGGTGGAAACACCTAC (((((((....))))))) | 60.5 °C | -36.7 kcal/mol
20 | GTAGTACCGAAAGGTTAC (((..(((....)))))) | 29.8 °C | -11.1 kcal/mol
21 | GTAGTACGAAAGTATTAC (((.(((....))).))) | 41.5 °C | -31.3 kcal/mol
22 | GTAGTAGGAAACTACTGC (.(((((....))))).) | 45.7 °C | -27.5 kcal/mol
23 | GTAGTCCGAAAGGATAC (((.(((....)))))) | 38 °C | -15.8 kcal/mol

Row | Sequence | Tm [1] | folding enthalpy [2]
24 | GTAGTCGAAAGACTGTAC ((((((....)))..))) | 32.1 °C | -13.8 kcal/mol
25 | GTAGTCGGAAACAACTAC (((((.(....).))))) | 33.6 °C | -24.5 kcal/mol
26 | GTAGTCGGAAACGACCAC ((.((((....)))).)) | 37.4 °C | -14.5 kcal/mol
27 | GTAGTCTCGAAAGAGTAC (((..(((....)))))) | 31.9 °C | -17.3 kcal/mol
28 | GTAGTGAAAACTAC (((((....))))) | 45.1 °C | -22.3 kcal/mol
29 | GTAGTGCGAAAGCATAC (((.(((....)))))) | 40.5 °C | -12.6 kcal/mol
30 | GTAGTGGGAAACCACTGC (.(((((....))))).) | 50.6 °C | -19.4 kcal/mol
31 | GTAGTGGGAAACCATTGC (.(.(((....))).).) | 24.3 °C | -10.3 kcal/mol
32 | GTAGTGGGAAACTACTAC (((((.(....).))))) | 47.5 °C | -31.7 kcal/mol
33 | GTAGTTCGAAAGAAGTAC (((.(((....))).))) | 46 °C | -25 kcal/mol
34 | GTAGTTGGAAACAACTGC (.(((((....))))).) | 47.6 °C | -18 kcal/mol
35 | GTAGTTGGAAACAATTAC (((.(((....))).))) | 34.2 °C | -23.4 kcal/mol
36 | GTAGTTGGAAACGATTAC (((.(.(....).).))) | 30.9 °C | -13.7 kcal/mol
37 | GTATAAGGAAACTTGTAC (((.(((....))).))) | 31.5 °C | -17.1 kcal/mol
38 | GTATACCGAAAGGTCTAC (((.(((....))).))) | 40.7 °C | -22.4 kcal/mol
39 | GTATACCGAAAGGTGTAC (((.(((....))).))) | 51.6 °C | -27.6 kcal/mol
40 | GTATACCGAAAGGTTTAC (((.(((....))).))) | 43.3 °C | -27.5 kcal/mol
41 | GTATACGAAAGTACTAC ((((((....))).))) | 27.6 °C | -13.1 kcal/mol
42 | GTATAGCGAAAGCTCTAC (((.(((....))).))) | 39.7 °C | -17.3 kcal/mol
43 | GTATATGAAAATATAC ((((((....)))))) | 39.1 °C | -23.7 kcal/mol
44 | GTATATGGAAACATGTAC (((.(((....))).))) | 37.2 °C | -29.6 kcal/mol
45 | GTATCACGAAAGTGGTAC (((.(((....))).))) | 52.8 °C | -27.9 kcal/mol
46 | GTATCAGCGAAAGCTTAC (((..(((....)))))) | 26.3 °C | -8.4 kcal/mol

Row | Sequence | Tm [1] | folding enthalpy [2]
47 | GTATCCCCGAAAGGGTAC (((..(((....)))))) | 35.5 °C | -14.8 kcal/mol
48 | GTATCCCGAAAGGGGTAC (((.(((....))).))) | 55.6 °C | -38.2 kcal/mol
49 | GTATCCGAAAGGAAATAC ((((((....)))..))) | 31 °C | -16.8 kcal/mol
50 | GTATCCGAAAGGAGTTAC ((((((....)))..))) | 25.3 °C | -14.9 kcal/mol
51 | GTATCCGGAAACGAATAC ((((.((....)).)))) | 33.5 °C | -26.5 kcal/mol
52 | GTATCGCGAAAGCGTAC (((.(((....)))))) | 44.5 °C | -12.1 kcal/mol
53 | GTATGACGAAAGTCGTAC (((.(((....))).))) | 53.8 °C | -30.3 kcal/mol
54 | GTATGCCGAAAGGCTTAC (((.(((....))).))) | 50.6 °C | -19 kcal/mol
55 | GTATGCGAAAGCACATAC ((((((....)))..))) | 31.8 °C | -11.2 kcal/mol
56 | GTATGCGAAAGCACGTAC ((((((....)))..))) | 34.1 °C | -8.02 kcal/mol
57 | GTATGCGAAAGCACTAC ((((((....))).))) | 37.3 °C | -13.2 kcal/mol
58 | GTATGCGAAAGCATTAC ((((((....))).))) | 43.4 °C | -13.8 kcal/mol
59 | GTATGCGGAAACGCATAC (((((((....))))))) | 68.2 °C | -33.5 kcal/mol
60 | GTATGCGGAAACGTGTAC (((..((....))..))) | 39.4 °C | -30.2 kcal/mol
61 | GTATGGAAACATAC (((((....))))) | 43.4 °C | -23.5 kcal/mol
62 | GTATGGGCGAAAGCCTAC (((..(((....)))))) | 36.9 °C | -7.19 kcal/mol
63 | GTATGGGGAAACCCACAC ((.((((....)))).)) | 35.1 °C | -18.9 kcal/mol
64 | GTATGGGGAAACCTGTAC (((..((....))..))) | 32.2 °C | -17.1 kcal/mol
65 | GTATGGGGAAACTCATAC (((((.(....).))))) | 40.5 °C | -34.5 kcal/mol
66 | GTATGGGGAAACTCGTAC (((.(.(....).).))) | 29.1 °C | -11.6 kcal/mol
67 | GTATGTGCGAAAGCATAC (((..(((....)))))) | 35 °C | -11.7 kcal/mol
68 | GTATGTGGAAACACACAC ((.((((....)))).)) | 35.2 °C | -17.1 kcal/mol
69 | GTATTACGAAAGTAGTAC (((.(((....))).))) | 41.3 °C | -28.4 kcal/mol

Row | Sequence | Tm [1] | folding enthalpy [2]
70 | GTATTAGGAAACTAATGC (.(((((....))))).) | 34.2 °C | -28.2 kcal/mol
71 | GTATTCACGAAAGTGTAC (((..(((....)))))) | 25.8 °C | -9.14 kcal/mol
72 | GTATTCCCGAAAGGGTAC (((..(((....)))))) | 32.9 °C | -8.03 kcal/mol
73 | GTATTCCGAAAGGATTAC (((.(((....))).))) | 43.5 °C | -28.2 kcal/mol
74 | GTATTCGGAAACGAACAC ((.((((....)))).)) | 34.3 °C | -25.9 kcal/mol
75 | GTATTCGGAAACGGATAC ((((.((....)).)))) | 45.1 °C | -33.2 kcal/mol
76 | GTATTGCGAAAGCAGTAC (((.(((....))).))) | 51.6 °C | -26.8 kcal/mol
77 | GTATTGGGAAACCAACAC ((.((((....)))).)) | 31.4 °C | -15 kcal/mol
78 | GTATTGGGAAACCAATAC (((((((....))))))) | 53.8 °C | -43.7 kcal/mol
79 | GTATTTGAAAAAATAC ((((((....)))))) | 38.1 °C | -25.2 kcal/mol
80 | GTATTTGCGAAAGCATAC (((..(((....)))))) | 28.7 °C | -9.06 kcal/mol
81 | GTATTTGGAAACAAATAC (((((((....))))))) | 50.5 °C | -44.3 kcal/mol
82 | GTCAAACGAAAGTTCGAC (((.(((....))).))) | 43.1 °C | -30.7 kcal/mol
83 | GTCAACCGAAAGGTAGAC (((.(((....))).))) | 51.5 °C | -31.6 kcal/mol
84 | GTCAACGAAAGTTACGAC ((((((....)))..))) | 34.5 °C | -16.4 kcal/mol
85 | GTCAACGAAAGTTAGAC ((((((....))).))) | 41 °C | -23.5 kcal/mol
86 | GTCAACGAAAGTTGGAC ((((((....))).))) | 39.7 °C | -13.2 kcal/mol
87 | GTCAACGAAAGTTGTGAC ((((((....)))..))) | 33 °C | -10.8 kcal/mol
88 | GTCAACGAAAGTTTGAC ((((((....))).))) | 46.9 °C | -28.6 kcal/mol
89 | GTCAACGAAAGTTTTGAC ((((((....)))..))) | 32.8 °C | -17.4 kcal/mol
90 | GTCAACGGAAACGTTAAC ((.((((....)))).)) | 33.7 °C | -17.6 kcal/mol
91 | GTCAAGCGAAAGCTAGAC (((.(((....))).))) | 52.8 °C | -25.6 kcal/mol
